Series [1] deals with Proto-oncogene tyrosine-protein kinase Src (Mus musculus, UniProt P05480). As to the kind of experiment: Inhibition of Src in mouse BV2 cells assessed as suppression of LPS-induced NO release preincubated for 1 hr followed by LPS addition measured after 24 hrs by Griess assay. Type of series: cell-based, BV-2. The method, boiled down:
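BV-2 cells in DMEM/10% FBS, plated at 5×10^3 per well. After 24 h, treated at 100, 50, 10, 5, 1 and 0.1 µM; 1 h later LPS 300 ng/mL added. After another 24 h, nitrite in the medium measured by Griess assay.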
On the technique in general: Griess reagent forms a coloured azo dye with nitrite.

In series [2] the target is Proto-oncogene tyrosine-protein kinase Src (Rattus norvegicus) (UniProt Q9WUD9). The experiment in a line: Inhibition of Src in Sprague-Dawley rat primary mixed mesecephalic neuron/glial cells assessed as suppression of LPS-induced TNFalpha expression at 10 uM preincubated for 1 hr followed by LPS challenge measured after 5 hrs by ELISA. In a few lines:
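Mixed mesencephalic neuron/glia cultures from E14 Sprague-Dawley rats, used at 7 days. Agent at 10 µM added 1 h before LPS 100 ng/mL; IL-1β and TNF-α in medium measured by ELISA after 5 h, n = 6.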
Background: ELISA stands for enzyme-linked immunosorbent assay.

Series [3] in a line: Drug uptake in ICR mouse plasma at 50 mg/kg, ig after 5 mins by LC/MS/MS analysis. Format: ADME, organism-based. The note with it: in vivo, po.
A short description of series [4]: Toxicity in ICR mouse assessed as mortality administered through oral gavage. Format: organism-based. To be noted: in vivo.
Series [5] concerns Mus musculus. The experiment in a line: Increase in dopamine level in striatum of MPTP-induced subacute C57/BL mouse Parkinson's disease model at 10 to 20 mg/kg […] dosed 30 mins prior to each MPTP injection for 5 days and administered continously for 7 days post last MPTP dose by HPLC analysis. Type of series: functional, organism-based. The method, boiled down:
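Sub-acute model: male C57/BL mice given MPTP·HCl 30 mg/kg i.p. for 5 days. Agent (5–20 mg/kg) or L-DOPA 20 mg/kg in 0.5% CMC-Na dosed 30 min before each injection, then for 7 more days. Striatum sonicated in 0.6 N perchloric acid, centrifuged, phosphate/citrate/EDTA solution added, recentrifuged; dopamine by HPLC, n = 8.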

For series [6], the system named is Mus musculus. The experiment in a line: Neuroprotective activity in MPTP-induced subacute C57/BL mouse Parkinson's disease model assessed as reversal of decline of TH-positive neuron levels in substantia nigra at 10 to 20 mg/kg […] dosed 30 mins prior to each MPTP injection for 5 days and administered continuously for 7 days post last MPTP dose by 3,3'-diaminobenzidine staining based light microscopic analysis. Format: functional, organism-based. In a few lines: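 Sub-acute MPTP model (30 mg/kg i.p. × 5 days) with agent (5–20 mg/kg) or L-DOPA pre-dosing and 7 days of continued dosing. Fixed brains cut at 40 µm on a freezing microtome; coronal nigral sections stained with anti-TH and DAB/peroxide; TH-positive cells counted blind by light microscopy.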

Series [7] deals with Mus musculus. As to the kind of experiment: Neuroprotective activity in MPTP/probenecid-induced chronic C57/BL mouse Parkinson's disease model assessed as improvement in motor behavior at 5 to 20 mg/kg dosed once daily for 7 weeks post 10 doses of MPTP/probenecid for 5 weeks measured after last MPTP/probenecid dose by pole test. Type of series: functional, organism-based. The method, boiled down: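 Chronic MPTP/probenecid model (10 doses over 5 weeks), then agent (5–20 mg/kg) or L-DOPA 20 mg/kg daily for 7 weeks. Rotarod at 14 rpm, up to 120 s, fall latency from three trials 1 h apart. Pole test: gauze-wrapped 50 cm pole, descent scored 1–5, two trials 1 h apart after pre-training. n = 15.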

Series [8] relates to Mus musculus. As to the kind of experiment: Neuroprotective activity in alpha-syn A53T transgenic B6C3H mouse assessed as improvement in motor behavior at 5 to 20 mg/kg dosed once daily for 12 consecutive weeks by rotarod test. Format: functional, organism-based. In a few lines: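 Male B6;C3H mice overexpressing mutant alpha-syn (A53T), housed on a 12-h light/dark cycle at 24 °C and 60% humidity, were acclimatised for 1 week. Daily dosing ran 12 consecutive weeks from 4 months of age. Wild-type mice received 0.5% CMC-Na, and L-DOPA 20 mg/kg was the reference. Rotarod ran at 14 rpm for up to 120 s, recording latency to first fall. Each mouse had three trials with 1 h rest between them. n = 15; mean ± SD.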
Background: The rotarod test checks motor coordination on a turning rod.

Series [9] has as its system Mus musculus. The experiment in a line: Effect on GSK3beta protein expression level in midbrain of MPTP/probenecid-induced chronic C57/BL mouse Parkinson's disease model at 5 to 20 mg/kg dosed once daily for 7 weeks post 10 doses of MPTP/probenecid for 5 weeks by iTRAQ-labelled 2D-LC/MS/MS analysis. Type of series: functional, organism-based.
In series [10] the test system is Mus musculus. The experiment in a line: In vivo inhibition of Src in MPTP/probenecid-induced chronic C57/BL mouse Parkinson's disease model assessed as effect on PTEN expression level in midbrain at 5 to 20 mg/kg co-administered with L-DOPA once in a day for 7 weeks post 10 doses of MPTP for 5 weeks by Western blot analysis. Format: functional, organism-based.
The target of series [11] is Proto-oncogene tyrosine-protein kinase Src (Rattus norvegicus) (UniProt Q9WUD9). The experiment in a line: Inhibition of Src in Sprague-Dawley rat primary microglia cells assessed as suppression of LPS-stimulated PTEN phosphorylation at Tyr-240 residue at 10 uM preincubated for 1 hr followed by LPS challenge measured after 3 hrs by Western blot analysis. In a few lines: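 Primary microglia from 1-day-old Sprague-Dawley rat brains, grown to confluence 12–14 days, shaken off astroglia (>98% pure). Agent at 10 µM added 1 h before LPS 100 ng/mL. Phosphorylated Src, Akt and PTEN measured 3 h later by Western blot, n = 4.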

The subject of series [12] is Mus musculus. The experiment in a line: In vivo inhibition of Src in MPTP/probenecid-induced chronic C57/BL mouse Parkinson's disease model assessed as effect on Akt expression level in midbrain at 5 to 20 mg/kg […] once in a day for 7 weeks post 10 doses of MPTP for 5 weeks by Western blot analysis. Format: functional, organism-based.
Series [13] concerns Mus musculus. As to the kind of experiment: In vivo inhibition of Src in MPTP/probenecid-induced chronic C57/BL mouse Parkinson's disease model assessed as effect on NOS1 expression level in midbrain at 5 to 20 mg/kg co-administered with L-DOPA once in a day for 7 weeks post 10 doses of MPTP for 5 weeks by Western blot analysis. Type of series: functional, organism-based.
For series [14], the system named is Mus musculus. The experiment in a line: Effect on GSK3beta protein expression level in midbrain of MPTP/probenecid-induced chronic C57/BL mouse Parkinson's disease model at 5 to 20 mg/kg dosed once daily for 7 weeks post 10 doses of MPTP/probenecid for 5 weeks by Western blot analysis. Type of series: functional, organism-based.
Series [15] has as its system Mus musculus. The experiment in a line: Effect on ARHGAP21 protein expression level in midbrain of MPTP/probenecid-induced chronic C57/BL mouse Parkinson's disease model at 5 to 20 mg/kg dosed once daily for 7 weeks post 10 doses of MPTP/probenecid for 5 weeks by Western blot analysis. Format: functional, organism-based.
Series [16] concerns Mus musculus. As to the kind of experiment: Effect on ROCK1 protein expression level in midbrain of MPTP/probenecid-induced chronic C57/BL mouse Parkinson's disease model at 5 to 20 mg/kg dosed once daily for 7 weeks post 10 doses of MPTP/probenecid for 5 weeks by Western blot analysis. Type of series: functional, organism-based.
Series [17] has as its system Mus musculus. The experiment in a line: Effect on Src protein expression level in midbrain of MPTP/probenecid-induced chronic C57/BL mouse Parkinson's disease model at 5 to 20 mg/kg dosed once daily for 7 weeks post 10 doses of MPTP/probenecid for 5 weeks by Western blot analysis. Format: functional, organism-based.

Activity calls are given as the source filed them. The calls are words filed in the database; no cut-off is given here.

Chain of Proto-oncogene tyrosine-protein kinase Src (Rattus norvegicus) (Q9WUD9 2-536 limits assumed): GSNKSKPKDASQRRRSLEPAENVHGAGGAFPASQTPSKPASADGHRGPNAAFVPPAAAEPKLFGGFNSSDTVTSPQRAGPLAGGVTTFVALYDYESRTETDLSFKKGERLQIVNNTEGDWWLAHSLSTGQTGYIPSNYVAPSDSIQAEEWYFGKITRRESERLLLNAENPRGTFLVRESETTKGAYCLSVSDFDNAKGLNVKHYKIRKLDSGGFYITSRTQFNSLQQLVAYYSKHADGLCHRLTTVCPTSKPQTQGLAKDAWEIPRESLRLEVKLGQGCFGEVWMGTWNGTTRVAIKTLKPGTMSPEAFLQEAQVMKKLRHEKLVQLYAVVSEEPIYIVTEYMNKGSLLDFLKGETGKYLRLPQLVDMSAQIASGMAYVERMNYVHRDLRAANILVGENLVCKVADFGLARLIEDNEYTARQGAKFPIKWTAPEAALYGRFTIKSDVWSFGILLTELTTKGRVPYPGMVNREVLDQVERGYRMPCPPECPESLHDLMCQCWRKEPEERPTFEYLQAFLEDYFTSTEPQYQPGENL
Chain of Proto-oncogene tyrosine-protein kinase Src (P05480 2-535 limits assumed): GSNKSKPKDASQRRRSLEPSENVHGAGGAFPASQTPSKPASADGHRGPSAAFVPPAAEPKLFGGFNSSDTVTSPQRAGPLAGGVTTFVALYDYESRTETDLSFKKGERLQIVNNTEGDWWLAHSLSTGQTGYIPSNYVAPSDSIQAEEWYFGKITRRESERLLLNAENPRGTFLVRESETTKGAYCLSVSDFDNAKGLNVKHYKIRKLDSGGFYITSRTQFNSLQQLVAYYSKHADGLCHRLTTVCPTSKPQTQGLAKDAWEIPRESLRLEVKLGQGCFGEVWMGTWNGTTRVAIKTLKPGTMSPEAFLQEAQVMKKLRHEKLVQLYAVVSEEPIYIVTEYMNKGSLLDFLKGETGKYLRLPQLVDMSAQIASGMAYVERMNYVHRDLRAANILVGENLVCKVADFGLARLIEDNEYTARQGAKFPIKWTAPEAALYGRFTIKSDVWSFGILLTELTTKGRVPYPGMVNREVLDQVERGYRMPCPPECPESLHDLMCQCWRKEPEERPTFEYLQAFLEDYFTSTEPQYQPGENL

Consider `COc1cc(OC)c(CN[C@@H](CO)C(=O)O)c(OC)c1`, for which the IC50 in series [1] was found to be 6.6 µM. The inhibition entry (in series [2]; with Mus musculus [10]; in [11]; in the series on Mus musculus [12]; with Mus musculus [13]) was “Active” in each case. Moreover, the Drug uptake result in series [3] is given as “Active”. In addition, the LD50 in series [4] was greater than 5000 mg/kg. In addition, the result in the series with Mus musculus [5], with Mus musculus [6], in the series on Mus musculus [7], in the series on Mus musculus [8], in the series with Mus musculus [9] and in the series on Mus musculus [14] was Active. The outcome with Mus musculus [15], in the series on Mus musculus [16] and in the series with Mus musculus [17] was Active.

By IC50 is commonly meant the concentration that inhibits the measured activity by half. Broadly, the LD50 is the dose at which mortality reaches 50%.

For the origin of these results see ChEMBL document CHEMBL3860061, “A Novel Parkinson's Disease Drug Candidate with Potent Anti-neuroinflammatory Effects through the Src Signaling Pathway” (J Med Chem, 2016).
